From ChEMBL document CHEMBL1142588, “Communesins G and H, new alkaloids from the psychrotolerant fungus Penicillium rivulum” (J Nat Prod, 2005) come the findings set out here.

One series concerns Amorphotheca resinae. Put plainly: Antifungal activity against Amorphotheca resinae assessed as inhibition zone at 1 mg/mL by paper disk assay. Format: functional, organism-based. The gist of the method:
(§1)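 Paper disk diffusion; 30 μL of a 1 mg/mL compound solution applied per disk; read-out as zone of inhibition. Panel run in parallel: bacteria E. coli, B. subtilis, P. aeruginosa; fungi C. albicans, T. mentagrophytes, A. resinae.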

For the next series, the system named is Escherichia coli. Put plainly: Antibacterial activity against Escherichia coli assessed as inhibition zone at 1 mg/mL by paper disk assay. It is filed as functional, organism-based. The essentials:
as §1

In a further series the test system is Poliovirus 1. Nature of the series: Antiviral activity against Poliovirus type 1 infected in african green monkey BS-C-1 cells. Format: functional, organism-based. The essentials:
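Poliovirus type 1 (Pfizer vaccine strain) infecting African green monkey kidney BSC-1 cells; scored for inhibition of the virus and for alteration of the host cells.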

Series [1] in a line: Cytotoxicity against african green monkey BS-C-1 cells. Format: cell-based. To be noted: chlorocebus aethiops, bsc-1. The essentials:
(§2)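 BSC-1 African green monkey kidney cells infected with Herpes simplex type 1 virus (ATCC VR 733); scored for inhibition of virus and for alteration of the host cells.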

A further series concerns Human alphaherpesvirus 1. Nature of the series: Antiviral activity against herpes simplex virus type 1 ATCC VR 733 infected in african green monkey BS-C-1 cells. Format: functional, organism-based. The essentials:
as §2

For a further series, the system named is P388. Put plainly: Cytotoxicity against mouse P388 cells. Format: functional. The settings on record: read-out: ID50 (the source's name).
Series [2] concerns Trichophyton mentagrophytes. Nature of the series: Antifungal activity against Trichophyton mentagrophytes assessed as inhibition zone at 1 mg/mL by paper disk assay. It is filed as functional, organism-based. The gist of the method:
as §1

Another series has as its system Candida albicans. Put plainly: Antifungal activity against Candida albicans assessed as inhibition zone at 1 mg/mL by paper disk assay. Format: functional, organism-based. The gist of the method: as §1
The test system of a further series is Bacillus subtilis. Nature of the series: Antibacterial activity against Bacillus subtilis assessed as inhibition zone at 1 mg/mL by paper disk assay. Format: functional, organism-based. The essentials: as §1
A further series relates to Pseudomonas aeruginosa. Put plainly: Antibacterial activity against Pseudomonas aeruginosa assessed as inhibition zone at 1 mg/mL by paper disk assay. It is filed as functional, organism-based. The essentials:
as §1

The source made the active and inactive calls. The calls are words filed in the database; no cut-off is given here.

As for `CCCC(=O)N1CC[C@]23c4ccccc4N[C@H]4N(C)c5cccc6c5[C@]42CCN([C@H]6[C@@H]2OC2(C)C)[C@H]13` [COMMUNESIN H], the result (in the series with Amorphotheca resinae; with Escherichia coli; in the series with Poliovirus 1; in the series on Human alphaherpesvirus 1; in series [2]; with Candida albicans) was inactive. Besides, the result with Bacillus subtilis and with Pseudomonas aeruginosa was inactive. Further, the Activity result in series [1] is reported as “Non-toxic”. The IC50 with P388 was > 12.5 µg/mL.

Regarding `CCC(=O)N1CC[C@]23c4ccccc4N[C@H]4N(C)c5cccc6c5[C@]42CCN([C@H]6[C@@H]2OC2(C)C)[C@H]13` [COMMUNESIN G], the outcome (with Amorphotheca resinae; in the series with Escherichia coli; in the series on Poliovirus 1; in the series on Human alphaherpesvirus 1; in series [2]; with Candida albicans) was inactive. For the same compound, the outcome in the series with Bacillus subtilis and in the series on Pseudomonas aeruginosa was inactive. The Activity entry in series [1] is reported as “Non-toxic”. For the same compound, the IC50 with P388 is > 12.5 µg/mL.
